Test results taken from ChEMBL document CHEMBL1137650, “An OXA-66/OXA-51-like carbapenemase and possibly an efflux pump are associated with resistance to imipenem in Acinetobacter baumannii” (2007).
≈ marks a conversion by molar mass, not a printed value.

Key:
Assay type in all cases: functional
Acinetobacter baumannii [1] = assay: Antibacterial activity against imipenem-resistant Acinetobacter baumannii abh11 by broth dilution method
Outline: (§1)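 Clinical isolates were collected at three Taiwan hospitals (1993–2003) and grown in tryptic soy broth at 37°C for 18 h. MIC by broth dilution following CLSI recommendations.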

Acinetobacter baumannii [2] = assay: Antibacterial activity against imipenem-intermediate Acinetobacter baumannii ab1297 by broth dilution method
Outline: (§2)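 Clinical A. baumannii isolates collected at three Taiwanese hospitals, routinely grown in tryptic soy broth at 37°C for 18 h. MICs (μg ml⁻¹) were determined by broth dilution following CLSI recommendations, or by Etest strips following the manufacturer's instructions.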

Acinetobacter baumannii [3] = assay: Antibacterial activity against imipenem-resistant Acinetobacter baumannii abh17 by broth dilution method; outline: as §1
Acinetobacter baumannii [4] = assay: Antibacterial activity against imipenem-susceptible Acinetobacter baumannii ab1254 by broth dilution method; outline: as §1
Acinetobacter baumannii [5] = assay: Antibacterial activity against imipenem-susceptible Acinetobacter baumannii ab20 by broth dilution method; outline: as §1
Acinetobacter baumannii [6] = assay: Antibacterial activity against imipenem-resistant Acinetobacter baumannii abh20 by broth dilution method; outline: as §1
Acinetobacter baumannii [7] = assay: Antibacterial activity against imipenem-resistant Acinetobacter baumannii ab1265 by broth dilution method; outline: as §1
Acinetobacter baumannii [8] = assay: Antibacterial activity against imipenem-resistant Acinetobacter baumannii abh9 by broth dilution method; outline: as §1
Acinetobacter baumannii [9] = assay: Antibacterial activity against imipenem-resistant Acinetobacter baumannii abh36 by broth dilution method; outline: as §1
Acinetobacter baumannii [10] = assay: Antibacterial activity against imipenem-resistant Acinetobacter baumannii abh37 by broth dilution method; outline: as §1
Acinetobacter baumannii [11] = assay: Antibacterial activity against imipenem-resistant Acinetobacter baumannii abh18 by broth dilution method; outline: as §1
Acinetobacter baumannii [12] = assay: Antibacterial activity against imipenem-resistant Acinetobacter baumannii abh13 by broth dilution method; outline: as §1
Acinetobacter baumannii [13] = assay: Antibacterial activity against imipenem-susceptible Acinetobacter baumannii ab3 by broth dilution method; outline: as §1
Acinetobacter baumannii [14] = assay: Antibacterial activity against imipenem-susceptible Acinetobacter baumannii ab12 by broth dilution method; outline: as §1
Acinetobacter baumannii [15] = assay: Antibacterial activity against imipenem-resistant Acinetobacter baumannii abh26 by broth dilution method; outline: as §1
Acinetobacter baumannii [16] = assay: Antibacterial activity against imipenem-resistant Acinetobacter baumannii abh39 by broth dilution method; outline: as §1
Acinetobacter baumannii [17] = assay: Antibacterial activity against imipenem-susceptible Acinetobacter baumannii ab8 by broth dilution method; outline: as §1
Acinetobacter baumannii [18] = assay: Antibacterial activity against imipenem-susceptible Acinetobacter baumannii ATCC 19606 by broth dilution method; settings: ATCC 19606 = CIP 70.34 = JCM 6841
Acinetobacter baumannii [19] = assay: Antibacterial activity against imipenem-susceptible Acinetobacter baumannii ab1316 by broth dilution method; outline: as §2
Acinetobacter baumannii [20] = assay: Antibacterial activity against imipenem-resistant Acinetobacter baumannii abh14 by broth dilution method; outline: as §1
Acinetobacter baumannii [21] = assay: Antibacterial activity against imipenem-resistant Acinetobacter baumannii ab1266 by broth dilution method; outline: as §1
Acinetobacter baumannii [22] = assay: Antibacterial activity against imipenem-susceptible Acinetobacter baumannii ab1308 by broth dilution method; outline: as §2
Acinetobacter baumannii [23] = assay: Antibacterial activity against imipenem-susceptible Acinetobacter baumannii ab4 by broth dilution method; outline: as §1
Acinetobacter baumannii [24] = assay: Antibacterial activity against imipenem-resistant Acinetobacter baumannii abh29 by broth dilution method; outline: as §1
Acinetobacter baumannii [25] = assay: Antibacterial activity against imipenem-resistant Acinetobacter baumannii ISAB ab8(r) by broth dilution method
Acinetobacter baumannii [26] = assay: Ratio of MIC for Acinetobacter baumannii ISAB ab8(r) to MIC for Acinetobacter baumannii ISAB ab8(r) in presence of 2 ug/ml efflux pump inhibitor carbonyl cyanide m-chlorophenyl-hydrazone
Acinetobacter baumannii [27] = assay: Antibacterial activity against imipenem-resistant Acinetobacter baumannii ISAB ab1254(r) by broth dilution method
Acinetobacter baumannii [28] = assay: Antibacterial activity against imipenem-resistant Acinetobacter baumannii ISAB ab8(r) by broth dilution method in presence of 2 ug/ml efflux pump inhibitor carbonyl cyanide m-chlorophenyl-hydrazone
Acinetobacter baumannii [29] = assay: Antibacterial activity against imipenem-resistant Acinetobacter baumannii ISAB ab1254(r) by broth dilution method in presence of 2 ug/ml efflux pump inhibitor carbonyl cyanide m-chlorophenyl-hydrazone
Acinetobacter baumannii [30] = assay: Ratio of MIC for Acinetobacter baumannii ISAB ab1254(r) to MIC for Acinetobacter baumannii ISAB […] in presence of 2 ug/ml efflux pump inhibitor carbonyl cyanide m-chlorophenyl-hydrazone

Structure (SMILES)	MIC (Acinetobacter baumannii [1]) [µg/mL]	MIC (Acinetobacter baumannii [2]) [µg/mL]	MIC (Acinetobacter baumannii [3]) [µg/mL]	MIC (Acinetobacter baumannii [4]) [µg/mL]	MIC (Acinetobacter baumannii [5]) [µg/mL]	MIC (Acinetobacter baumannii [6]) [µg/mL]	MIC (Acinetobacter baumannii [7]) [µg/mL]	MIC (Acinetobacter baumannii [8]) [µg/mL]	MIC (Acinetobacter baumannii [9]) [µg/mL]	MIC (Acinetobacter baumannii [10]) [µg/mL]	MIC (Acinetobacter baumannii [11]) [µg/mL]	MIC (Acinetobacter baumannii [12]) [µg/mL]	MIC (Acinetobacter baumannii [13]) [µg/mL]	MIC (Acinetobacter baumannii [14]) [µg/mL]	MIC (Acinetobacter baumannii [15]) [µg/mL]	MIC (Acinetobacter baumannii [16]) [µg/mL]	MIC (Acinetobacter baumannii [17]) [µg/mL]	MIC (Acinetobacter baumannii [19]) [µg/mL]	MIC (Acinetobacter baumannii [20]) [µg/mL]	MIC (Acinetobacter baumannii [21]) [µg/mL]	other results
CO/N=C(\C(=O)N[C@@H]1C(=O)N2C(C(=O)O)=C(COC(C)=O)CS[C@H]12)c1csc(N)n1 [CEFOTAXIME]	> 256	> 256	> 256	> 256	> 256	> 256	> 256	> 256	> 256	> 256	> 256	> 256	> 256	> 256	> 256	> 256	> 256	> 256	> 256	> 256	MIC (Acinetobacter baumannii [18]): 16 µg/mL (≈ 35.1 µM); MIC (Acinetobacter baumannii [22]): > 256 µg/mL; MIC (Acinetobacter baumannii [23]): > 256 µg/mL; MIC (Acinetobacter baumannii [24]): > 256 µg/mL
C[C@@H](O)[C@H]1C(=O)N2C(C(=O)O)=C(S[C@@H]3CN[C@H](C(=O)N(C)C)C3)[C@H](C)[C@H]12 [MEROPENEM]	> 32	32 (≈ 83.4 µM)	16 (≈ 41.7 µM)	0.75 (≈ 1.96 µM)	0.75 (≈ 1.96 µM)	32 (≈ 83.4 µM)	> 32	> 32	> 32	32 (≈ 83.4 µM)	32 (≈ 83.4 µM)	> 32	0.38 (≈ 0.991 µM)	0.5 (≈ 1.3 µM)	32 (≈ 83.4 µM)	32 (≈ 83.4 µM)	0.5 (≈ 1.3 µM)	1.5 (≈ 3.91 µM)	> 32	> 32	MIC (Acinetobacter baumannii [25]): 8 µg/mL (≈ 20.9 µM); fold change (FC) (Acinetobacter baumannii [26]): 2; MIC (Acinetobacter baumannii [27]): 6 µg/mL (≈ 15.6 µM); MIC (Acinetobacter baumannii [28]): 4 µg/mL; MIC (Acinetobacter baumannii [29]): 3 µg/mL; fold change (FC) (Acinetobacter baumannii [30]): 2; MIC (Acinetobacter baumannii [22]): 0.75 µg/mL (≈ 1.96 µM); MIC (Acinetobacter baumannii [23]): 0.5 µg/mL (≈ 1.3 µM); MIC (Acinetobacter baumannii [24]): > 32 µg/mL
CC(C)(O/N=C(\C(=O)N[C@@H]1C(=O)N2C(C(=O)[O-])=C(C[n+]3ccccc3)CS[C@H]12)c1csc(N)n1)C(=O)O [CEFTAZIDIME]	> 256	> 256	> 256	> 256	24 (≈ 43.9 µM)	> 256	> 256	> 256	> 256	> 256	> 256	> 256	48 (≈ 87.8 µM)	48 (≈ 87.8 µM)	> 256	> 256	48 (≈ 87.8 µM)	> 256	> 256	> 256	MIC (Acinetobacter baumannii [22]): > 256 µg/mL; MIC (Acinetobacter baumannii [23]): 32 µg/mL (≈ 58.5 µM); MIC (Acinetobacter baumannii [24]): > 256 µg/mL
O=C(O)c1cn(C2CC2)c2cc(N3CCNCC3)c(F)cc2c1=O [CIPROFLOXACIN]	> 32	> 32	> 32	> 32	3 (≈ 9.05 µM)	> 32	> 32	> 32	> 32	> 32	> 32	> 32	0.125 (≈ 0.377 µM)	0.25 (≈ 0.754 µM)	> 32	> 32	0.38 (≈ 1.15 µM)	> 32	> 32	> 32	MIC (Acinetobacter baumannii [18]): 0.75 µg/mL (≈ 2.26 µM); MIC (Acinetobacter baumannii [22]): > 32 µg/mL; MIC (Acinetobacter baumannii [23]): 0.25 µg/mL (≈ 0.754 µM); MIC (Acinetobacter baumannii [24]): > 32 µg/mL
